One experiment deals with Translocator protein (Rattus norvegicus, UniProt P16257). As to the kind of experiment: Displacement of [3H]PK11195 from peripheral benzodiazepine receptor in Sprague-Dawley rat cerebral cortex membrane by liquid scintillation counting. In kind it is tissue-based. In a few lines: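 Rat cerebral cortex membranes are washed in PBS, pH 7.4. Incubation with [3H]-ligand (1 nM final), 0.15–0.20 mg protein, 90 min. Filtration on PEI-presoaked GF/B filters, then scintillation counting. Nonspecific binding defined with 10 µM unlabelled ligand. Ki from three experiments in duplicate.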
Sequence of Translocator protein (P16257 whole entry, looked up): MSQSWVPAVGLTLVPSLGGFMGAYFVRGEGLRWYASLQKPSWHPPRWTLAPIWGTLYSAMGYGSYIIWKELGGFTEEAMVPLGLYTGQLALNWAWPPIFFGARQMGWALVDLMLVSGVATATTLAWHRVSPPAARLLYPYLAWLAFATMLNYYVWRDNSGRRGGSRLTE
In general terms: In a radioligand displacement assay an active substance lowers the binding of a labelled ligand.

In experiment [1] the target is T1, GABA-A receptor; alpha-1/beta-2/gamma-2 (Homo sapiens) (UniProt P14867+P47870+P18507). As to the kind of experiment: Agonist activity at human recombinant GABAA alpha-1-beta-2-gamma-2L receptor expressed in Xenopus oocytes assessed as change in GABA-induced chloride current amplitude at 10 uM by voltage clamp technique. In kind it is functional, cell-based. The following applies: Oocyte. The gist of the method:
(§1)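 Xenopus oocytes (stage V–VI, defolliculated) are nuclear-injected with human α1, β2 and γ2L cDNAs (1:1:1) and recorded about 24 h later. Two-electrode voltage clamp at -70 mV, MBS perfusion, room temperature. […] Reported as percent change from control; 5–10 oocytes per concentration.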

Experiment [2] deals with T1, GABA-A receptor; alpha-1/beta-2/gamma-2 (Homo sapiens). In words: Agonist activity at human recombinant GABAA alpha-1-beta-2-gamma-2L receptor expressed in Xenopus oocytes assessed as change in GABA-induced chloride current amplitude at 1 uM by voltage clamp technique. In kind it is functional, cell-based. The following applies: Oocyte. The gist of the method: as §1

Experiment [3] can be described thus: Displacement of [3H]flunitrazepam from central benzodiazepine receptor in Sprague-Dawley rat cerebral cortex membrane by liquid scintillation counting. Format: tissue-based. In a few lines:
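Rat cortical membranes in 50 mM Tris-HCl, pH 7.4, 0.4–0.5 mg protein. Incubated with [3H]flunitrazepam (0.5 nM final) for 60 min at 0 °C. Filtration, then scintillation counting. Nonspecific binding defined with 5 µM diazepam. Ki from three experiments in duplicate.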

For experiment [4], the species on record is Rattus norvegicus. In words: Selectivity ratio of Ki for central benzodiazepine receptor to Ki for peripheral benzodiazepine receptor in Sprague-Dawley rat cerebral cortex membrane. In kind it is tissue-based.
The target of experiment [5] is T1, GABA-A receptor; alpha-1/beta-2/gamma-2 (Homo sapiens). In words: Agonist activity at human recombinant GABAA alpha-1-beta-2-gamma-2L receptor expressed in Xenopus oocytes assessed as inhibition of GABA-induced chloride current amplitude at 10 uM in presence of 10 uM flumazenil by voltage clamp technique. The following applies: Oocyte. Format: functional, cell-based. The gist of the method: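 Two-electrode voltage clamp (-70 mV) of oocytes expressing human α1β2γ2L GABAA receptors. Percent change of GABA response by compound at 10 µM measured with and without flumazenil at 10 µM. Mean of four oocytes ± SEM.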

Experiment [6] is filed under the species Rattus norvegicus. As to the kind of experiment: Agonist activity at GABAA alpha-1-beta-2-gamma-2L receptor in Sprague-Dawley rat hippocampal CA1 pyramidal neurons assessed as increase in miniature inhibitory postsynaptic current amplitude at 30 uM after 30 mins by whole-cell patch clamp technique. The note with it: Hippocampus. Format: functional, tissue-based. In a few lines: (§2)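 Coronal hippocampal slices (300 µm) from male Sprague-Dawley rats anesthetized with ketamine (250 mg/kg i.p.) are recovered in ACSF, 40 min at 34 °C, then 30 min at room temperature. Whole-cell recordings of mIPSCs from CA1 pyramidal neurons at -65 mV, CsCl-based internal with QX-314. Compound bath-perfused at 30 µM for 30 min. Readout is mIPSC amplitude or decay time versus the pre-drug control.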
In general terms: The patch-clamp technique gives a direct electrical read-out from membranes.

For experiment [7], the species on record is Rattus norvegicus. As to the kind of experiment: Agonist activity at GABAA alpha-1-beta-2-gamma-2L receptor in Sprague-Dawley rat hippocampal CA1 pyramidal neurons assessed as increase in miniature inhibitory postsynaptic current decay time at 30 uM after 30 mins by whole-cell patch clamp technique. Format: functional, tissue-based. The note with it: Hippocampus. The gist of the method:
as §2

The species entered for experiment [8] is Rattus norvegicus. In words: Agonist activity at GABAA alpha-1-beta-2-gamma-2L receptor in Sprague-Dawley rat hippocampal CA1 pyramidal neurons assessed as inhibition of miniature inhibitory postsynaptic current amplitude at 30 uM after 30 mins in presence of 1 uM finasteride by whole-cell patch clamp technique. The following applies: Hippocampus. Format: functional, tissue-based. In a few lines:
(§3)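 Rat hippocampal slices, whole-cell mIPSC recording from CA1 pyramidal neurons at -65 mV. Compound (30 µM) co-applied with finasteride (1 µM) for 30 min. Change in mIPSC amplitude or decay averaged over a 3 min period and given as mean percent change, n = 6.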

Experiment [9] is filed under the species Rattus norvegicus. In words: Agonist activity at GABAA alpha-1-beta-2-gamma-2L receptor in Sprague-Dawley rat hippocampal CA1 pyramidal neurons assessed as inhibition of miniature inhibitory postsynaptic current decay time at 30 uM after 30 mins in presence of 1 uM finasteride by whole-cell patch clamp technique. The note with it: Hippocampus. Format: functional, tissue-based. In a few lines:
as §3

“And” between values parts separate entries of the source, which are not always exact repeats. Equal entries are not always repeated. The source made the active and inactive calls. No cut-off for these calls is given here.

For orientation: Ki means a measure of affinity in units of concentration, obtained from inhibition or displacement.

For `CCCCN(C)C(=O)Cc1c(-c2ccc(Cl)c([N+](=O)[O-])c2)nc2c(Cl)cc(Cl)cn12`, the Ki at Translocator protein stood at 0.3 nM. Moreover, the Activity is -9.6% in experiment [1] and -10.2% in [2].

For the molecule `CCC(C)N(C)C(=O)c1cc2ccccc2c(-c2ccccc2Cl)n1` (configuration not stated) [PK-11195], the figures for the Activity in experiment [1] and in [2] were 9.4% and 4.9%, respectively. Further, the inhibition constant (Ki) in [3] is more than 10 nM.

Turning to `CCCCN(C)C(=O)Cc1c(-c2ccc(Cl)c(N)c2)nc2c(Cl)cc(Cl)cn12`, the Ki worked out at 0.78 nM at Translocator protein and 535 nM in [3]. For the same molecule, the Ratio Ki in the experiment listed under Rattus norvegicus [4] turned out to be 686.

With `CCCN(CCC)C(=O)Cc1c(-c2ccc(OC(=O)CN)cc2)nc2c(Cl)cc(Cl)cn12`, the Ki at Translocator protein was 1.52 nM; in [3], more than 10 nM. The values for the Activity in experiment [1] and in [2] were 71% and 26.6%, respectively.

Consider `CN(C(=O)Cc1c(-c2ccc(O)cc2)nc2c(Cl)cc(Cl)cn12)c1ccccc1`, for which the inhibition constant (Ki) came out at 0.32 nM at Translocator protein and 5130 nM in experiment [3]. The Activity is 6.7% in [1] and -5.9% in experiment [2]. The Ratio Ki in the experiment filed under Rattus norvegicus [4] is more than 1000.

As to `CCCN(CCC)C(=O)Cc1c(-c2nccs2)nc2c(Cl)cc(Cl)cn12`, the Ki at Translocator protein was 2.07 nM; in experiment [3], more than 10 nM. The Activity in experiment [1] came out at 60.6%; in [2], 6.3%.

For the molecule `CCCN(CCC)C(=O)Cc1c(-c2ccc(OC)cc2)nc2c(Cl)cc(Cl)cn12`, the Ki is 0.31 nM on Translocator protein and more than 10 nM in experiment [3]. The Activity in experiment [1] was determined as 55.9%; in experiment [2], 8.8%. The result in experiment [5] was inactive.

Take `CCCN(CCC)C(=O)Cc1c(-c2ccc(N)cc2)nc2c(Cl)cc(Cl)cn12` [listing 1 of 3 here]: the Ki at Translocator protein was determined as 2.76 nM; in [3], 1020 nM.

With `CCCN(CCC)C(=O)Cc1c(-c2ccc(Cl)cc2)nc2c(NC(=O)CC(=O)O)cccn12`, the Ki at Translocator protein was 193 nM; in experiment [3], more than 10 nM. Besides, the Activity is 19.8% in experiment [1] and 9.6% in experiment [2].

As for `CCCN(CCC)C(=O)Cc1c(-c2ccc(Cl)c([N+](=O)[O-])c2)nc2c(Cl)cc(Cl)cn12`, the result in the experiment filed under Rattus norvegicus [6] and in the experiment listed under Rattus norvegicus [7] was Active. In addition, the Ki on Translocator protein is 0.24 nM; in [3], more than 10 nM. The result in the experiment listed under Rattus norvegicus [8] and in the experiment filed under Rattus norvegicus [9] was inactive. In addition, the Activity is 9.6% in [1] and 14.9% in experiment [2].

With `COc1ccc(-c2nc3c(Cl)cc(Cl)cn3c2CC(=O)N(C)c2ccccc2)cc1`, the Ki on Translocator protein worked out at 0.23 nM; in experiment [3], 1000 nM. The Activity was -8% in [1] and -8.1% in experiment [2].

As for `CCCCN(C)C(=O)Cc1c(-c2ccc(OC)cc2)nc2c(Cl)cc(Cl)cn12`, the Ki is 0.73 nM at Translocator protein and more than 10 nM in experiment [3]. Moreover, the Activity in [1] was -16.5%; in experiment [2] it was 24.8%.

In the case of `CCCN(CCC)C(=O)Cc1c(-c2ccc(Cl)c(NC(=O)CCC(=O)O)c2)nc2c(Cl)cc(Cl)cn12`, the Ki on Translocator protein was 14.4 nM; in [3], more than 10 nM. Also, the Activity in [1] worked out at 10%; in [2] it was 11.5%.

`CCCN(CCC)C(=O)Cc1c(-c2ccc(Cl)cc2)nc2c(NC(=O)CCC(=O)OCC)cccn12`: the Ki at Translocator protein is 0.86 nM; in experiment [3] it was more than 10 nM.

Consider `CCCN(CCC)C(=O)Cc1c(-c2ccc([N+](=O)[O-])cc2)nc2c(Cl)cc(Cl)cn12`, for which the Ki is 0.15 nM at Translocator protein and more than 10 nM in experiment [3]. For the same molecule, the Activity was -16.6% in experiment [1] and -4.2% in experiment [2].

Turning to `CCCN(CCC)C(=O)Cc1c(-c2ccc(OC(=O)CCC(=O)OC)cc2)nc2c(Cl)cc(Cl)cn12`, the Ki was 1.69 nM at Translocator protein and more than 10 nM in [3]. The Activity turned out to be 37.5% in experiment [1] and 16.6% in experiment [2].

With `CCCN(CCC)C(=O)Cc1c(-c2ccc(Cl)cc2)nc2c(NC(=O)CCC(=O)O)cccn12`, the inhibition constant Ki was 285 nM at Translocator protein and more than 10 nM in experiment [3]. In addition, the Activity in experiment [1] was 12.3%; in [2], 1.3%.

In the case of `CCCN(CCC)C(=O)Cc1c(-c2ccc(Cl)c(N)c2)nc2c(Cl)cc(Cl)cn12` [listing 1 of 3 here], the inhibition constant Ki at Translocator protein came out at 0.45 nM. In other words, the sub-nanomolar range.

Consider `CCCCN(C)C(=O)Cc1c(-c2ccc(Cl)c(N)c2)nc2c(Cl)cccn12`, for which the Ki is 1.04 nM at Translocator protein and 194 nM in experiment [3]. The results for the Activity in [1] and in experiment [2] were 10.7% and 9.5%, respectively. The Ratio Ki in the experiment listed under Rattus norvegicus [4] was found to be 187.

For `CCCN(CCC)C(=O)Cc1c(-c2ccc(Cl)c(N)c2)nc2c(Cl)cc(Cl)cn12` [listing 2 of 3 here], the values for the Ki (at Translocator protein; in experiment [3]) were 0.33 nM and more than 10 nM, respectively.

On to `CCCCN(C)C(=O)Cc1c(-c2ccc(Cl)c([N+](=O)[O-])c2)nc2c(Cl)cccn12`, for which the Ki at Translocator protein is 1.16 nM; in experiment [3], more than 10 nM. Further, the figures for the Activity in [1] and in experiment [2] were -20% and 12.1%, respectively.

For the molecule `CCCN(CCC)C(=O)Cc1c(-c2ccc(Cl)cc2)nc2c(NC(=O)CN)cccn12`, the inhibition constant (Ki) on Translocator protein was 14.2 nM; in experiment [3], more than 10 nM.

As for `CCCN(CCC)C(=O)Cc1c(-c2ccc(Cl)c(N)c2)nc2c(Cl)cc(Cl)cn12` [listing 3 of 3 here], the Activity in experiment [2] is -6.2% and -2.9%.

Consider `CCCN(CCC)C(=O)Cc1c(-c2ccc(Cl)cc2)nc2c(NC(=O)CCCC(=O)O)cccn12`, for which the Ki on Translocator protein is 118 nM; in experiment [3], more than 10 nM. The Activity in experiment [1] is -1.9%; in experiment [2] it was 7.3%.

`CCCN(CCC)C(=O)Cc1c(-c2ccc(N)cc2)nc2c(Cl)cc(Cl)cn12` [listing 2 of 3 here]: the Ki came out at 2.22 nM at Translocator protein and 246 nM in [3].

For the molecule `CCCN(CCC)C(=O)Cc1c(-c2ccc(N)cc2)nc2c(Cl)cc(Cl)cn12` [listing 3 of 3 here], the Activity in experiment [2] was 8.1% and 29.9%.

Consider `CN(C(=O)Cc1c(-c2nccs2)nc2c(Cl)cc(Cl)cn12)c1ccccc1`, for which the Ki on Translocator protein was 1.44 nM; in experiment [3], more than 10 nM. In addition, the Activity was 19.4% in [1] and -1.2% in experiment [2].

Take `CCCN(CCC)C(=O)Cc1c(-c2ccc(O)cc2)nc2c(Cl)cc(Cl)cn12`: the figures for the Ki (at Translocator protein; in experiment [3]) were 1.31 nM and more than 10 nM, respectively. For the same molecule, the Activity in experiment [1] is 23.8%; in experiment [2], -3.9%. In addition, the Ratio Ki in the experiment listed under Rattus norvegicus [4] was more than 1000.

Regarding `CCCCN(C)C(=O)Cc1c(-c2ccc(O)cc2)nc2c(Cl)cc(Cl)cn12`, the results for the Ki (on Translocator protein; in experiment [3]) were 0.87 nM and 2930 nM, respectively. Besides, the Activity in experiment [1] was -23.6%; in [2] it was 7.9%.

The values above are taken from ChEMBL document CHEMBL1142490, “2-Phenyl-imidazo[1,2-a]pyridine compounds containing hydrophilic groups as potent and selective ligands for peripheral benzodiazepine receptors: synthesis, binding affinity and electrophysiological studies” (J Med Chem, 2008).
